Measurements as given in ChEMBL document CHEMBL4715820, “Aglycone Ebselen and β-d-Xyloside Primed Glycosaminoglycans Co-contribute to Ebselen β-d-Xyloside-Induced Cytotoxicity” (J Med Chem, 2018).
Activity calls are given as the source filed them. The rule behind the calls is not given here.

What was measured:
CHO [1] = test: Induction of GAG biosynthesis in CHO pgsA-745 cells assessed as increase in GlcN level in culture media at 10 uM incubated for 48 hrs by immunostaining based confocal microscopic analysis relative to control; assay type: functional, cell-based; conditions: Cricetulus griseus
CHO [2] = test: Induction of GAG biosynthesis in CHO pgsA-745 cells assessed as increase in GalN level in culture media at 10 uM incubated for 48 hrs by immunostaining based confocal microscopic analysis relative to control; assay type: functional, cell-based; conditions: Cricetulus griseus
[3] = Induction of GAG priming in CHO pgsA-745 cells assessed as change in UA-GalNAc4S relative intensity level at 10 uM incubated for 24 hrs by LC-MS analysis (reference value: 1.01); assay type: functional; conditions: Cricetulus griseus, time 48 hrs, in the assay text read “incubated for 48 hrs” for “incubated for 24 hrs”
Summary of the method: (§1)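 Disaccharide LC-MS: CHO pgsA-745 cells treated at 10 μM in 0.1% DMSO, GAGs purified from cells or medium, digested with 1 mU chondroitinase ABC (5 mM NH4Ac pH 7.0, 37 °C, 24 h); treated samples PMP-labelled, DMSO controls D5-PMP-labelled, mixed at equal cellular protein (1 mg), co-injected on C18 capillary LC, negative-ion MS; paired ion intensities compared.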

[4] = Induction of GAG priming in CHO pgsA-745 cells assessed as increase in delta-UA-GalNAc4S level in from the cell culture media at 10 uM incubated for 24 hrs by LC-MS analysis relative to control; assay type: functional; conditions: Cricetulus griseus, time 48 hrs, in the assay text read “48 hrs” for “24 hrs”; summary of the method: as §1
CHO [5] = test: (§2) Induction of GAG biosynthesis in CHO pgsA-745 cells assessed as increase in GlcN level at 10 uM incubated for 48 hrs by immunostaining based confocal microscopic analysis relative to control; assay type: functional; conditions: Cricetulus griseus
[6] = Induction of GAG priming in CHO pgsA-745 cells assessed as increase in delta-UA-GalNAc6S level in from the cell culture media at 10 uM incubated for 24 hrs by LC-MS analysis relative to control; assay type: functional; conditions: Cricetulus griseus, time 48 hrs, in the assay text read “incubated for 48 hrs” for “incubated for 24 hrs”; summary of the method: as §1
CHO [7] = test: Induction of GAG priming in CHO pgsA-745 cells assessed as increase in FGF7/GAGs/FGFR2B ternary complex formation at 10 uM incubated for 24 hrs by confocal microscopy; assay type: functional, cell-based; conditions: Cricetulus griseus
Summary of the method: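 Ternary complex assay: CHO pgsA-745 cells on coverslips treated 10 μM with 0.1% DMSO for 24 h at 37 °C, fixed in 4% formaldehyde 15 min, then incubated sequentially with FGFR2B-Fc, FGF7 and Protein A-Alexa Fluor 647; bound receptor imaged by confocal microscopy at 665 nm […].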

[8] = Induction of GAG priming in CHO pgsA-745 cells assessed as change in UA-GalNAc relative intensity level at 10 uM incubated for 24 hrs by LC-MS analysis (reference value: 8.99); assay type: functional, Cricetulus griseus; summary of the method: as §1
[9] = Induction of GAG priming in CHO pgsA-745 cells assessed as increase in non-sulfated delta-UA-GalNAc level in from the cell culture media at 10 uM incubated for 24 hrs by LC-MS analysis relative to control; assay type: functional; conditions: Cricetulus griseus, time 48 hrs, in the assay text read “incubated for 48 hrs” for “incubated for 24 hrs”; summary of the method: as §1
[10] = Induction of GAG priming in CHO pgsA-745 cells assessed as change in UA-GalNAc6S relative intensity level at 10 uM incubated for 24 hrs by LC-MS analysis (reference value: 9.52); assay type: functional; conditions: Cricetulus griseus, time 48 hrs, in the assay text read “incubated for 48 hrs” for “incubated for 24 hrs”; summary of the method: as §1
CHO [11] = test: (§3) Induction of GAG biosynthesis in CHO pgsA-745 cells assessed as increase in GalN level at 10 uM incubated for 48 hrs by immunostaining based confocal microscopic analysis relative to control; assay type: functional; conditions: Cricetulus griseus
A549 = test: Cytotoxicity in human A549 cells assessed as reduction in cell viability incubated for 48 hrs by resazurin dye based assay; assay type: functional; conditions: for IC50: A549, 48 h
Summary of the method: (§4)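 Cells seeded at 2000/well, 24 h later exposed to serial dilutions (0.1% DMSO vehicle) in complete medium for 48 h; resazurin (2 mg/mL stock) then added for 16 h; fluorescence at 544 nm excitation/595 nm emission, proportional to living cells. Triplicate wells, repeated twice; IC50 from concentration-response.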

HCT-116 [12] = test: Induction of apoptosis in human HCT-116 cells assessed as increase in late apoptosis level at 40 uM incubated for 48 hrs by annexin-V/propidium iodide staining based flow cytometry relative to control
HCT-116 [13] = test: Induction of apoptosis in human HCT-116 cells assessed as increase in early apoptosis level at 40 uM incubated for 24 hrs by annexin-V/propidium iodide staining based flow cytometry relative to control; assay type: functional, cell-based
Summary of the method: (§5)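 HCT116 cells were seeded at 6 × 10^4 cells/well and treated 24 h later in medium containing 0.1% DMSO, with DMSO alone as the control. Floating and trypsinized adherent cells were pooled and washed in binding buffer. They were stained with Annexin V/PI for 15 min at room temperature and read by flow cytometry. Early apoptotic cells were FITC+/PI−; late apoptotic cells were FITC+/PI+.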

NCI-H1299 = test: Cytotoxicity in human NCI-H1299 cells assessed as reduction in cell viability incubated for 48 hrs by resazurin dye based assay; assay type: functional; conditions: for IC50: NCI-H1299, 48 h; summary of the method: as §4
HCT-116 [14] = test: Cytotoxicity in human HCT-116 cells assessed as reduction in cell viability incubated for 48 hrs by resazurin dye based assay; assay type: functional; conditions: for IC50: HCT-116, 48 h; summary of the method: as §4
HCT-116 [15] = test: Induction of cell cycle arrest in human HCT-116 cells assessed as increase in G2/M cell population level at 20 uM incubated for 24 hrs by propidium iodide /RNase staining based flow cytometry relative to control; assay type: functional
Summary of the method: (§6)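 HCT116 cells (6 × 10^4/well, six-well plates) treated after 24 h for 24 h (12.5 or 15 μM for one conjugate, 20 μM for others; 0.1% DMSO vehicle); floating and trypsinized cells fixed in 70% ethanol at 4 °C overnight, stained with PI/RNase 15 min at room temperature, DNA content by flow cytometry; phase distribution versus control.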

HT-29 = test: Cytotoxicity in human HT-29 cells assessed as reduction in cell viability incubated for 48 hrs by resazurin dye based assay; assay type: functional; conditions: for IC50: HT-29, 48 h; summary of the method: as §4
HCT-116 [16] = test: Induction of apoptosis in human HCT-116 cells assessed as increase in late apoptosis level at 40 uM incubated for 24 hrs by annexin-V/propidium iodide staining based flow cytometry relative to control; assay type: functional, cell-based; summary of the method: as §5
HCT-116 [17] = test: Induction of cell cycle arrest at S phase in human HCT-116 cells at 40 uM incubated for 24 hrs by propidium iodide /RNase staining based flow cytometry; assay type: functional
Summary of the method: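 HCT116 cells (6 × 10^4/well) were seeded, then exposed 24 h later in complete medium, with 0.1% DMSO as the control. After 24 h, medium cells and trypsinized adherent cells were combined. Pellets were fixed in 70% ethanol at 4 °C overnight and stained with PI/RNase buffer for 15 min at room temperature. Phase distribution (G0/G1, S, G2/M) was measured by flow cytometry.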

HCT-116 [18] = test: Induction of apoptosis in human HCT-116 cells assessed as late apoptosis level at 12.5 uM […] by annexin-V/propidium iodide staining based flow cytometry relative to control; assay type: functional
HCT-116 [19] = test: Induction of apoptosis in human HCT-116 cells assessed as increase in late apoptosis level at 7.5 uM […] by annexin-V/propidium iodide staining based flow cytometry relative to control; assay type: functional, cell-based
CHO [20] = test: Induction of GAG priming in CHO pgsA-745 cells assessed as increase in specific CS staining […] at 10 uM incubated for 24 hrs by immunostaining based flow cytometry; assay type: functional, cell-based; conditions: Cricetulus griseus
Summary of the method: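 CHO pgsA-745 cells treated 10 μM with 0.1% DMSO 24 h at 37 °C, trypsinized, fixed in 4% formaldehyde, digested with 1 mU chondroitinase ABC 20 min at 37 °C, stained overnight at 4 °C with mAb 2B6 then Alexa Fluor 488 anti-mouse secondary; fluorescence intensity read by flow cytometry.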

HCT-116 [21] = test: Induction of cell cycle arrest in human HCT-116 cells assessed as G2/M cell population level at 15 uM incubated for 24 hrs by propidium iodide /RNase staining based flow cytometry; assay type: functional; summary of the method: as §6
HCT-116 [22] = test: Induction of apoptosis in human HCT-116 cells assessed as early apoptosis level at 12.5 uM […] by annexin-V/propidium iodide staining based flow cytometry relative to control; assay type: functional
[23] = Induction of GAG priming in CHO pgsA-745 cells assessed as increase in non-sulfated delta-UA-GalNAc level in from the cell culture media at 10 uM incubated for 48 hrs by LC-MS analysis relative to control; conditions: Cricetulus griseus
[24] = as §2; assay type: functional, Cricetulus griseus
HCT-116 [25] = test: Induction of cell cycle arrest in human HCT-116 cells assessed as increase in G2/M cell population level at 12.5 uM incubated for 24 hrs by propidium iodide /RNase staining based flow cytometry relative to control; assay type: functional; summary of the method: as §6
[26] = Induction of GAG priming in CHO pgsA-745 cells assessed as change in UA-GalNAc6S relative intensity level at 10 uM incubated for 24 hrs by LC-MS analysis (reference value: 29.19); assay type: functional; conditions: Cricetulus griseus, time 48 hrs, in the assay text read “incubated for 48 hrs” for “incubated for 24 hrs”; summary of the method: as §1
[27] = Induction of GAG priming in CHO pgsA-745 cells assessed as change in UA-GalNAc4S relative intensity level at 10 uM incubated for 24 hrs by LC-MS analysis (reference value: 2.9); assay type: functional; conditions: Cricetulus griseus, time 48 hrs, in the assay text read “incubated for 48 hrs” for “incubated for 24 hrs”; summary of the method: as §1
HCT-116 [28] = test: Induction of cell cycle arrest in human HCT-116 cells assessed as G2/M cell population level at 12.5 uM incubated for 24 hrs by propidium iodide /RNase staining based flow cytometry; assay type: functional; summary of the method: as §6
[29] = Induction of GAG priming in CHO pgsA-745 cells assessed as change in UA-GalNAc relative intensity level at 10 uM incubated for 24 hrs by LC-MS analysis (reference value: 44.74); assay type: functional, Cricetulus griseus; summary of the method: as §1
HCT-116 [30] = test: Induction of apoptosis in human HCT-116 cells assessed as increase in early apoptosis level at 7.5 uM […] by annexin-V/propidium iodide staining based flow cytometry relative to control; assay type: functional
[31] = as §3; assay type: functional, Cricetulus griseus

Structure (SMILES)	Activity (CHO [1])	Activity (CHO [2])	fold change (FC) [4]	fold change (FC) [6]	Activity (CHO [7])	IC50 (A549) [µM]	Activity (HCT-116 [12])	Activity (HCT-116 [13])	IC50 (NCI-H1299) [µM]	IC50 (HCT-116 [14]) [µM]	Activity (HCT-116 [15])	IC50 (HT-29) [µM]	other results
O[C@@H]1[C@@H](O)[C@H](Oc2ccccc2)OC[C@H]1O	Active	Active	<=99	10.5	inactive								fold change (FC) [3]: 100; Activity (CHO [5]): Active; fold change (FC) [8]: 100; fold change (FC) [9]: 11; fold change (FC) [10]: 100; Activity (CHO [11]): Active
CC(=O)OC[C@H]1O[C@@H](n2[se]c3ccccc3c2=O)[C@H](OC(C)=O)[C@@H](OC(C)=O)[C@@H]1OC(C)=O						20.4	Active	Active	19	18	Active	11.9	
CC(=O)OC[C@H]1O[C@@H](O[C@H]2[C@H](OC(C)=O)[C@@H](OC(C)=O)[C@H](n3[se]c4ccccc4c3=O)O[C@@H]2COC(C)=O)[C@H](OC(C)=O)[C@@H](OC(C)=O)[C@H]1OC(C)=O						36.5	Active	Active	34	24.2	Active	32.3	
O=c1c2ccccc2[se]n1-c1ccccc1 [EBSELEN]						16.8		Active	27.7	50		50.4	Activity (HCT-116 [16]): Active; Activity (HCT-116 [17]): Active
CC(=O)OC[C@H]1O[C@@H](n2[se]c3ccccc3c2=O)[C@H](OC(C)=O)[C@@H](OC(C)=O)[C@H]1OC(C)=O						25.2	Active	Active	21.6	17.8	Active	19.3	
CC(=O)O[C@@H]1[C@@H](OC(C)=O)[C@H](OC(C)=O)CO[C@H]1n1[se]c2ccccc2c1=O	inactive	inactive	34.5	3.4	Active	7			7	6.4		7.3	Activity (A549): Dose-dependent effect; Activity (HCT-116 [18]): 13.18%; Activity (HCT-116 [19]): Active; Activity (CHO [20]): Active; Activity (NCI-H1299): Dose-dependent effect; Activity (HCT-116 [21]): 51.9%; Activity (HCT-116 [22]): 10.97%; Activity (HCT-116 [14]): Dose-dependent effect; fold change (FC) [23]: 2.24; fold change (FC) [24]: 12.2; fold change (FC) (HCT-116 [25]): 1.3; fold change (FC) [26]: 100; Activity (HT-29): Dose-dependent effect; fold change (FC) [27]: 100; Activity (HCT-116 [28]): 45.2%; fold change (FC) [29]: 100; fold change (FC) (HCT-116 [30]): 27.7; fold change (FC) [31]: 27.6
